Experimental data: ChEMBL document CHEMBL4622936, “Discovery of the potent non-steroidal glucocorticoid receptor modulator BAY 1003803 as clinical candidate” (Bioorg Med Chem Lett, 2020)
Each block holds one compound with its values, some of them ahead of it.

Columns and labels:
[1] = Lipophilicity, logP of compound; assay type: physicochemical; settings: octanol/water
[2] = Inhibition of collagenase (unknown origin) transfected in human HeLa cells by luciferase reporter gene assay; assay type: cell-based
HeLa = test: Inhibition of collagenase (unknown origin) transfected in human HeLa cells by luciferase reporter gene assay relative to control; assay type: cell-based
THP-1 [3] = test: Immunomodulatory activity in human THP1 cells assessed as reduction in LPS-induced IL-8 production; assay type: functional, cell-based
Summary of the method: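 Human promyeloid THP-1 cells were stimulated with lipopolysaccharide to induce IL-8 synthesis, and inhibition of IL-8 production by the test compound was measured.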

THP-1 [4] = test: Immunomodulatory activity in human THP1 cells assessed as reduction in LPS-induced IL-8 production relative to control; assay type: functional
[5] = Clearance in male Wistar rat plasma at 1 mg/kg, iv; assay type: ADME, organism-based
[6] = Clearance in male Wistar rat blood at 1 mg/kg, iv; assay type: ADME, organism-based; settings: whole blood
[7] = Volume of distribution at steady state in male Wistar rat blood at 1 mg/kg, iv; assay type: ADME, organism-based; settings: whole blood, read-out: Vdss
[8] = Terminal half life in male Wistar rat blood at 1 mg/kg, iv; assay type: ADME, organism-based; settings: whole blood, read-out: beta t1/2 (converted)
[9] = Mutagenicity in Salmonella typhimurium by Ames test; assay type: toxicity; settings: salmonella enterica subsp. enterica serovar typhimurium
PBMC [10] = test: Inhibition of LPS-induced TNFalpha release in human PBMC cells; assay type: functional, cell-based
Summary of the method: (§1)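 Primary human peripheral blood mononuclear cells were stimulated with LPS (IL-12p40, TNFα) or PHA (IFNγ, IL-2, IL-4). Cytokine release was measured with test compound, and clobetasol and dexamethasone were run in parallel as reference glucocorticoids.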

PBMC [11] = test: Inhibition of LPS-induced TNFalpha release in human PBMC cells relative to control; assay type: functional
PBMC [12] = test: Inhibition of LPS-induced IL12p40 release in human PBMC cells; assay type: functional, cell-based; summary of the method: as §1
PBMC [13] = test: Inhibition of LPS-induced IL12p40 release in human PBMC cells relative to control; assay type: functional
PBMC [14] = test: Inhibition of PHA-induced IL2 release in human PBMC cells; assay type: functional, cell-based; summary of the method: as §1
PBMC [15] = test: Inhibition of PHA-induced IL2 release in human PBMC cells relative to control; assay type: functional
PBMC [16] = test: Inhibition of PHA-induced IFNgamma release in human PBMC cells; assay type: functional, cell-based; summary of the method: as §1
PBMC [17] = test: Inhibition of PHA-induced IFNgamma release in human PBMC cells relative to control; assay type: functional
PBMC [18] = test: Inhibition of PHA-induced IL4 release in human PBMC cells; assay type: functional, cell-based; summary of the method: as §1
PBMC [19] = test: Inhibition of PHA-induced IL4 release in human PBMC cells relative to control; assay type: functional
[20] = Metabolic stability in human Hepatocyte assessed as intrinsic clearance; assay type: ADME, cell-based; settings: hepatocytes, read-out: CLH (converted)
[21] = Metabolic stability in rat Hepatocyte assessed as intrinsic clearance; assay type: ADME, cell-based; settings: hepatocytes, read-out: CLH (converted)
[22] = Metabolic stability in dog Hepatocyte assessed as intrinsic clearance; assay type: ADME, cell-based, Canis lupus familiaris; settings: hepatocytes, read-out: CLH (converted)
[23] = Apparent permeability from apical to basolateral side in human Caco2 cells; assay type: ADME, cell-based; settings: Caco-2
Summary of the method: (§2)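 Caco-2 monolayers. Apparent permeability (Papp) was measured from the apical to the basolateral compartment and also in the reverse direction. Efflux ratio is Papp B→A divided by Papp A→B.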

[24] = Efflux ratio of apparent permeability from apical to basolateral side in human Caco2 cells; assay type: ADME, cell-based; settings: Caco-2; summary of the method: as §2
[25] = Drug metabolism in human Hepatocyte assessed as demethylation product M-1 formation; assay type: ADME, cell-based; settings: hepatocytes
[26] = Drug metabolism in rat Hepatocyte assessed as demethylation product M-4 formation; assay type: ADME, cell-based; settings: hepatocytes
[27] = Drug metabolism in dog Hepatocyte assessed as demethylation product M-4 formation; assay type: ADME, cell-based, Canis lupus familiaris; settings: hepatocytes
[28] = Drug metabolism in human Hepatocyte assessed as demethylation product M-4 formation; assay type: ADME, cell-based; settings: hepatocytes
[29] = Drug metabolism in rat Hepatocyte assessed as demethylation product M-1 formation; assay type: ADME, cell-based; settings: hepatocytes
[30] = Drug metabolism in dog Hepatocyte assessed as demethylation product M-1 formation; assay type: ADME, cell-based, Canis lupus familiaris; settings: hepatocytes
[31] = Drug metabolism in human Hepatocyte assessed as demethylation product M-5 formation; assay type: ADME, cell-based; settings: hepatocytes
[32] = Drug metabolism in rat Hepatocyte assessed as demethylation product M-2 formation; assay type: ADME, cell-based; settings: hepatocytes
[33] = Drug metabolism in rat Hepatocyte assessed as demethylation product M-3 formation; assay type: ADME, cell-based; settings: hepatocytes
[34] = Clearance in female Wistar rat plasma at 5 mg/kg, iv; assay type: ADME, organism-based
[35] = Clearance in female Wistar rat blood at 5 mg/kg, iv; assay type: ADME, organism-based; settings: whole blood
[36] = Volume of distribution at steady state in female Wistar rat blood at 5 mg/kg, iv; assay type: ADME, organism-based; settings: whole blood, read-out: Vdss
[37] = Terminal half life in female Wistar rat blood at 5 mg/kg, iv; assay type: ADME, organism-based; settings: whole blood, read-out: beta t1/2 (converted)
[38] = Clearance in female Beagle dog plasma at 1 mg/kg, iv; assay type: ADME, organism-based, Canis lupus familiaris
[39] = Clearance in female Beagle dog blood at 1 mg/kg, iv; assay type: ADME, organism-based, Canis lupus familiaris; settings: whole blood
[40] = Volume of distribution at steady state in female Beagle dog blood at 1 mg/kg, iv; assay type: ADME, organism-based, Canis lupus familiaris; settings: whole blood, read-out: Vdss
[41] = Terminal half life in female Beagle dog blood at 1 mg/kg, iv; assay type: ADME, organism-based, Canis lupus familiaris; settings: whole blood, read-out: beta t1/2 (converted)

logP [1]: 2.4 | EC50 [2]: 1 nM | IC50 (THP-1 [3]): 0.631 nM | clearance [5]: 113 mL/min/kg | clearance [6]: 100 mL/min/kg | Vd [7]: 18 L/kg | half-life [8]: 2.9 h
SMILES: COc1ccc([C@H](Nc2cc(F)cc3[nH]c(=O)ccc23)[C@](O)(CO)C(F)(F)F)c(Cl)c1F
Emax (HeLa): 88% | Emax (THP-1 [4]): 92%

logP [1]: 3.3 | EC50 [2]: 0.794 nM | IC50 (THP-1 [3]): 0.398 nM | CLint scaled [20]: 15.7 mL/min/kg | CLint scaled [21]: 12 mL/min/kg | CLint scaled [22]: 21.7 mL/min/kg | Papp A→B [23]: 1.9 ×10⁻⁶ cm/s | efflux ratio [24]: 0.5 | Drug metabolism [25]: Metabolite_Detected | Drug metabolism [26]: Metabolite_Detected | Drug metabolism [27]: Metabolite_Notdetected | Drug metabolism [28]: Metabolite_Detected | Drug metabolism [29]: Metabolite_Detected | Drug metabolism [30]: Metabolite_Detected | Drug metabolism [31]: Metabolite_Detected | Drug metabolism [32]: Metabolite_Detected | Drug metabolism [33]: Metabolite_Detected | clearance [34]: 50 mL/min/kg | clearance [35]: 60 mL/min/kg | Vd [36]: 7 L/kg | half-life [37]: 1.9 h | clearance [38]: 20 mL/min/kg | clearance [39]: 20 mL/min/kg | Vd [40]: 2.1 L/kg | half-life [41]: 1.3 h
SMILES: COC[C@@](O)([C@@H](Nc1cc(F)cc2[nH]c(=O)ccc12)c1ccc(OC)c(F)c1Cl)C(F)(F)F
Emax (HeLa): 85% | Emax (THP-1 [4]): 95% | IC50 (PBMC [10]): 0.92 nM | Efficacy (PBMC [11]): 98% | IC50 (PBMC [12]): 0.75 nM | Efficacy (PBMC [13]): 96% | IC50 (PBMC [14]): 0.88 nM | Efficacy (PBMC [15]): 95% | IC50 (PBMC [16]): 0.7 nM | Efficacy (PBMC [17]): 96% | IC50 (PBMC [18]): 0.42 nM | Efficacy (PBMC [19]): 99%

EC50 [2]: 7.94 nM | IC50 (THP-1 [3]): 2.51 nM
SMILES: C[C@@H]1C[C@H]2[C@@H]3CCC4=CC(=O)C=C[C@]4(C)[C@@]3(F)[C@@H](O)C[C@]2(C)[C@@]1(O)C(=O)CO [DEXAMETHASONE]
Emax (HeLa): 100% | Emax (THP-1 [4]): 100% | IC50 (PBMC [10]): 6.4 nM | Efficacy (PBMC [11]): 100% | IC50 (PBMC [12]): 4.3 nM | Efficacy (PBMC [13]): 100% | IC50 (PBMC [14]): 4.6 nM | Efficacy (PBMC [15]): 100% | IC50 (PBMC [16]): 3.8 nM | Efficacy (PBMC [17]): 100% | IC50 (PBMC [18]): 2.3 nM | Efficacy (PBMC [19]): 100%

logP [1]: 3.4 | EC50 [2]: 25.1 nM | IC50 (THP-1 [3]): 20 nM
SMILES: CCSC[C@@](O)([C@@H](Nc1cccc2nc(C)ccc12)c1ccc(Cl)c(F)c1O)C(F)(F)F
Emax (HeLa): 102% | Emax (THP-1 [4]): 107%

logP [1]: 3.8 | EC50 [2]: 1.58 nM | IC50 (THP-1 [3]): 0.2 nM
SMILES: COC[C@@](O)([C@@H](Nc1cccc2nc(C)ccc12)c1ccc(OC)c(F)c1Cl)C(F)(F)F
Emax (HeLa): 80% | Emax (THP-1 [4]): 97%

logP [1]: 3.8 | EC50 [2]: 1.58 nM | IC50 (THP-1 [3]): 0.794 nM
SMILES: CCOC[C@@](O)([C@@H](Nc1cc(F)cc2[nH]c(=O)ccc12)c1ccc(OC)c(F)c1Cl)C(F)(F)F
Emax (HeLa): 91% | Emax (THP-1 [4]): 99%

logP [1]: 3.9 | EC50 [2]: 0.398 nM | IC50 (THP-1 [3]): 0.1 nM
SMILES: COc1ccc([C@H](Nc2cc(F)cc3[nH]c(=O)ccc23)[C@](O)(CSC)C(F)(F)F)c(Cl)c1F
Emax (HeLa): 94% | Emax (THP-1 [4]): 100%

The remaining lines, values behind:

SMILES: Nc1ccc(F)c2[nH]c(=O)ccc12
Activity [9]: Toxic

SMILES: Nc1cccc2c(=O)[nH]ccc12
Activity [9]: Toxic

SMILES: Nc1cc(F)cc2[nH]c(=O)ccc12
Activity [9]: Non-Toxic

SMILES: Nc1c(F)ccc2[nH]c(=O)ccc12
Activity [9]: Toxic

SMILES: C[C@H]1C[C@H]2[C@@H]3CCC4=CC(=O)C=C[C@]4(C)[C@@]3(F)[C@@H](O)C[C@]2(C)[C@@]1(O)C(=O)CCl [CLOBETASOL]
IC50 (PBMC [10]): 0.23 nM | Efficacy (PBMC [11]): 102% | IC50 (PBMC [12]): 0.14 nM | Efficacy (PBMC [13]): 98% | IC50 (PBMC [14]): 0.14 nM | Efficacy (PBMC [15]): 97% | IC50 (PBMC [16]): 0.16 nM | Efficacy (PBMC [17]): 101% | IC50 (PBMC [18]): 0.07 nM | Efficacy (PBMC [19]): 99%
